Source: ChEMBL document CHEMBL2169772, “Discovery of (2S)-1-[4-(2-{6-amino-8-[(6-bromo-1,3-benzodioxol-5-yl)sulfanyl]-9H-purin-9-yl}ethyl)piperidin-1-yl]-2-hydroxypropan-1-one (MPC-3100), a purine-based Hsp90 inhibitor” (J Med Chem, 2012)

Experiments:
HCT-116 = test: Cytotoxicity against human HCT116 cells assessed as inhibition of tumor growth incubated for 72 hrs by luminometry; type: functional, cell-based; conditions: HCT-116, 72 h
How it was run: (§1)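 Cells seeded at 5000 per well in DMEM with 10% serum and left overnight. Compound added from DMSO dilutions (0.4% DMSO final) for 72 h. After 5 min at room temperature, ATPLite two-step lysis and substrate added, 5 min incubation, then luminescence read. Values are the mean of at least two experiments.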

Heat shock protein HSP90 [1] = target: T1, Heat shock protein HSP90 (Homo sapiens, UniProt P07900+P08238); test: Inhibition of human HSP90 using BODIPY labelled geldanamycin as substrate by fluorescence polarization assay; type: protein assay
[2] = Cytotoxicity against human NCI-ADR-RES cells overexpressing P-gp 1 assessed as inhibition of tumor growth incubated for 72 hrs by luminometry; type: functional, cell-based; how it was run: as §1
[3] = Metabolic stability in human liver microsomes assessed as percent of residual drug in presence of NADPH incubated for 40 mins by LC-ESI-MS/MS method; type: ADME, Microsome; conditions: liver microsomes, read-out: Stability
How it was run: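 Test article incubated in duplicate with human liver microsomes (0.5 mg/mL protein) in 100 mM potassium phosphate pH 7.4. Started with 1 mM NADPH. Stopped with acetonitrile at 0, 10, 20 and 40 min. LC-MS/MS peak area at 40 min reported as percent of 0 min. No-NADPH control incubated for 40 min.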

Heat shock protein HSP90 [4] = target: T1, Heat shock protein HSP90; test: Inhibition of human HSP90 in HCT116 cells expressing Her2 gene assessed as degradation of Her2 after 4 hrs by luciferase reporter gene assay; type: cell-based; conditions: hct-116
How it was run: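 HCT116 cells stably transfected with Her2 kinase domain (aa 641–975) fused to firefly luciferase. Seeded at 10 000 per well in DMEM with 10% serum and left overnight. Compound added from DMSO (0.4% final) for 4 h. Steady-Glo added at room temperature for 5 min, then luminescence read.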

Row | Compound | IC50 (HCT-116) | IC50 (Heat shock protein HSP90 [1]) | IC50 [2] | remaining at 40 min [3] | IC50 (Heat shock protein HSP90 [4])
1 | CCCC(=O)N1CCC(CCn2c(Sc3cc4c(cc3Br)OCO4)nc3c(N)ncnc32)CC1 | 850 nM | 300 nM | 2000 nM | 0% | 
2 | CC(C)(N)C(=O)N1CCC(CCn2c(Sc3cc4c(cc3Br)OCO4)nc3c(N)ncnc32)CC1 | 1600 nM | 180 nM | 50000 nM |  | 960 nM
3 | CC(=O)N1CCC(CCn2c(Sc3cc4c(cc3Br)OCO4)nc3c(N)ncnc32)CC1 | 730 nM | 60 nM | 3000 nM | 17% | 90 nM
4 | Nc1ncnc2c1nc(Sc1cc3c(cc1Br)CCO3)n2CCC1CCN(C=O)CC1 | 90 nM | 40 nM | 1800 nM |  | 10 nM
5 | Nc1ncnc2c1nc(Sc1cc3c(cc1Br)OCO3)n2CCC1CCC(F)(F)CC1 |  | 1000 nM |  | 15% | 
6 | Nc1ncnc2c1nc(Sc1cc3c(cc1Br)OCO3)n2CCC1CCN(CC(F)(F)F)CC1 |  | 600 nM |  |  | 
7 | Cn1nnnc1N1CCC(CCn2c(Sc3cc4c(cc3Br)OCO4)nc3c(N)ncnc32)CC1 | 62 nM | 45 nM | 130 nM | 0% | 31 nM
8 | Nc1ncnc2c1nc(Sc1cc3c(cc1Br)OCC3)n2CCC1CCN(C=O)CC1 | 1200 nM | 400 nM | 86000 nM | 5% | 280 nM
9 | CC(C)CN1CCC(CCn2c(Sc3cc4c(cc3Br)OCO4)nc3c(N)ncnc32)CC1 |  | 700 nM | 1980 nM |  | 110 nM
10 | C[C@H](O)C(=O)N1CCC(CCn2c(Sc3cc4c(cc3Br)CCO4)nc3c(N)ncnc32)CC1 | 210 nM | 34 nM | 11000 nM | 21% | 28 nM
11 | CN1CCOc2cc(Br)c(Sc3nc4c(N)ncnc4n3CCC3CCN(C=O)CC3)cc21 | 1500 nM | 310 nM | 20000 nM | 0% | 210 nM
12 | C[C@H](N)C(=O)N1CCC(CCn2c(Sc3cc4c(cc3Br)OCO4)nc3c(N)ncnc32)CC1 | 1200 nM | 110 nM | 100000 nM | 69% | 200 nM
13 | Nc1ncnc2c1nc(Sc1cc3ccoc3cc1Br)n2CCC1CCN(C=O)CC1 | 4400 nM | 900 nM | 7900 nM | 51% | 660 nM
14 | CC(C)C[C@H](N)C(=O)N1CCC(CCn2c(Sc3cc4c(cc3Br)OCO4)nc3c(N)ncnc32)CC1 | 890 nM | 68 nM | 34000 nM | 44% | 110 nM
15 | Nc1ncnc2c1nc(Sc1cc3c(cc1Br)OCO3)n2CCc1ccccc1F | 200 nM | 30 nM |  | < 1% | 50 nM
16 | Nc1ncnc2c1nc(Sc1cc3c(cc1Br)OCO3)n2CCC1CCN(C(=O)C2CCCC2)CC1 | 1300 nM | 250 nM | 370 nM | 0% | 250 nM
17 | Nc1ncnc2c1nc(Sc1cc3c(cc1Br)OCO3)n2CCc1ccccc1Br [BROMODERIVATIVE] | 200 nM | 30 nM |  | < 1% | 50 nM
18 | Nc1ncnc2c1nc(Sc1cc3c(cc1Br)OCO3)n2CCc1ccccc1Cl [CHLORODERIVATIVE] | 200 nM | 30 nM |  | < 1% | 50 nM

Row | Compound | IC50 (HCT-116) | IC50 (Heat shock protein HSP90 [1]) | IC50 [2] | remaining at 40 min [3] | IC50 (Heat shock protein HSP90 [4])
19 | Nc1ncnc2c1nc(Sc1cc3c(cc1Br)OCO3)n2CCC1CCN(C(=O)[C@@H]2CCCN2)CC1 | 830 nM | 60 nM | 89000 nM | 38% | 190 nM
20 | Nc1ncnc2c1nc(Sc1cc3c(cc1Br)OCO3)n2CCC1CCOCC1 | 590 nM | 57 nM |  | 0% | 90 nM
21 | Nc1ncnc2c1nc(Sc1cc3c(cc1Br)CCC3)n2CCC1CCN(C=O)CC1 | 20 nM | 20 nM | 230 nM | 1% | 
22 | CC(C)(C)n1nnnc1N1CCC(CCn2c(Sc3cc4c(cc3Br)OCO4)nc3c(N)ncnc32)CC1 |  | 1800 nM |  |  | 
23 | Nc1ncnc2c1nc(Sc1cc3c(cc1Br)OCO3)n2CCC1CCN(C(=O)C2CC2)CC1 | 650 nM | 110 nM | 930 nM | 1% | 110 nM
24 | CN(C)CC(=O)N1CCC(CCn2c(Sc3cc4c(cc3Br)OCO4)nc3c(N)ncnc32)CC1 | 200 nM | 70 nM | 100000 nM |  | 80 nM
25 | CN1CCOc2cc(Sc3nc4c(N)ncnc4n3CCC3CCN(C=O)CC3)c(Br)cc21 | 250 nM | 65 nM | 100000 nM |  | 32 nM
26 | Nc1ncnc2c1nc(Sc1cc3c(cc1Br)OCO3)n2CCC1CCNCC1 | 4600 nM | 470 nM | > 100000 nM | 78% | 950 nM
27 | N#Cc1cc2c(cc1Sc1nc3c(N)ncnc3n1CCC1CCN(C=O)CC1)OCO2 | 25000 nM | 210 nM |  | 81% | 250 nM
28 | Nc1ncnc2c1nc(Sc1cc3c(cc1Cl)OCO3)n2CCC1CCN(C=O)CC1 | 1400 nM | 210 nM | 7600 nM | 31% | 92 nM
29 | CC(=O)C(=O)N1CCC(CCn2c(Sc3cc4c(cc3Br)OCO4)nc3c(N)ncnc32)CC1 | 270 nM | 110 nM | 100000 nM | 2% | 34 nM
30 | Nc1ncnc2c1nc(Sc1cc3c(cc1Br)OCO3)n2CC[C@@H]1CCCCN1C=O |  | 180 nM |  |  | 
31 | Nc1ncnc2c1nc(Sc1cc3c(cc1Br)OCO3)n2CC[C@H]1CCCCN1C=O |  | 190 nM |  |  | 
32 | Nc1ncnc2c1nc(Sc1cc3c(cc1Br)OCO3)n2CCC1CCN(CC2CCCCC2)CC1 | 1000 nM | 240 nM | 722 nM | 10% | 250 nM
33 | CC(C)(O)C(=O)N1CCC(CCn2c(Sc3cc4c(cc3Br)OCO4)nc3c(N)ncnc32)CC1 |  | > 5000 nM |  |  | 
34 | C[C@H](O)C(=O)N1CCC(CCn2c(Sc3cc4c(cc3Cl)OCO4)nc3c(N)ncnc32)CC1 | 2700 nM | 650 nM | 20000 nM | 32% | 540 nM
35 | C#CCN1CCC(CCn2c(Sc3cc4c(cc3Br)OCO4)nc3c(N)ncnc32)CC1 | 740 nM | 110 nM | 700 nM | 10% | 100 nM
36 | Nc1ncnc2c1nc(Sc1cc3c(cc1Br)C(=O)CC3)n2CCC1CCN(C=O)CC1 | 270 nM | 60 nM | 100000 nM | 30% | 60 nM
